Reference: publication PMC3979326 (Science signaling, 2012)
Square brackets hold non-standard residues; d marks the D form. Ends that are not written are not given here. pY = N[C@@H](Cc1ccc(OP(=O)(O)O)cc1)C(=O)O

Assays:
[1] = system: NIH3T3 cells expressing p110β and p85α; assay: Boyden chamber migration, PI3Kβ-expressing NIH3T3 cells; assay type: cell-based
[2] = system: NIH3T3 cells transfected with 12V-Ras; assay: Soft agar colony formation, oncogenic Ras; assay type: cell-based; conditions: Fig. 5E
How it was run: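 Transfected NIH 3T3 cells were grown in DMEM with 10% calf serum. Two days after transfection, 2,500 cells/well were plated in 0.3% top agar over 0.6% bottom agar. Myristoylated peptide was present at 30 µM in both gels and the medium. Colonies were counted 3 weeks later.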

adenylyl cyclase 2 = assay: Adenylyl cyclase assay, synergistic activation by Gβγ and Gαs; assay type: biochemical; conditions: 30 μM; 20 nM each Gαs and Gβγ; Sf9 membranes; 10 min at 30°C; fig. S8B
[3] = system: PC3 cells co-cultured with macrophages; assay: Collagen invasion assay, macrophage-dependent PC3 invasion; assay type: cell-based; conditions: collagen I gel, 24 hours, confocal microscopy; two experiments; Fig. 6D
How it was run: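 BAC-1.2F5 macrophages and PC-3 cells were vitally labelled with red and green CellTracker dyes and co-cultured at 2.5:1. After attachment, cells were overlaid with collagen I gel and incubated 24 h with or without test peptide. Invasion into the 3D gel was quantified by laser scanning confocal detection of dye fluorescence.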

[4] = system: NIH3T3 cells transfected with p110β and p85α; assay: Focus formation assay, PI3Kβ-transfected NIH3T3 cells; assay type: cell-based; conditions: 30 μM peptide; two weeks; crystal violet; Fig. 5D
How it was run: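 NIH 3T3 cells were plated at 2×10^5 cells/well and transfected with myc-p110β and p85α plasmids. Cells were grown two weeks with medium changed every two days, with myristoylated peptide at 30 µM in the medium throughout. Cells were then fixed and stained with crystal violet, and foci were counted per well.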

[5] = system: EGF-dependent activation of Akt (RTK-mediated activation of PI3Kβ); assay: EGF-dependent Akt activation; assay type: cell-based; conditions: intact cells, cell line not named; fig. S7B
[6] = system: NIH3T3 cells transfected with p110β and p85α (PI3Kβ-dependent transformation); assay: Soft agar colony formation, PI3Kβ-transfected NIH3T3 cells; assay type: cell-based
p110β–Rab5 binding = assay: Rab5 pulldown assay; conditions: GST-Rab5 pulldown; fig. S8, E and F
How it was run: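 HEK 293T cells were transfected with wild-type or mutant myc-p110β plus p85α. Lysates were incubated with GTPγS-Rab5 or GST beads, washed, and bound proteins blotted.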

p101–p110γ dimer = assay: Gβγ-dependent activation of class IB PI3K; conditions: fig. S8A
p110β protein = assay: Abundance of p110β protein in cells; assay type: cell-based; conditions: Fig. 5, C and D
[7] = system: LPA-stimulated Akt phosphorylation in NIH3T3 cells; assay: LPA-stimulated Akt activation; assay type: cell-based; conditions: 30 μM peptide, 10 nM LPA for 5 min, Western blot, Fig. 5B
PC3 cells = assay: Boyden chamber chemotaxis, PC3 cells; assay type: cell-based; conditions: 10% FBS, 20 μM (Fig. 6C legend), three experiments
How it was run: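 PC-3 cells (5×10^4) were seeded on inserts with 8.0 µm pores. The upper chamber held serum-free medium with DMSO or myristoylated test peptide. The lower chamber held medium with 10% FBS plus DMSO or peptide.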

[8] = system: PC3 cells (PTEN-null prostate cancer); assay: MTT proliferation, PC3 cells; assay type: cell-based; conditions: 30 μM peptides, 200 nM TGX221, means ± SEM of three experiments, Fig. 6A
[9] = system: NIH3T3 cells transfected with plasmid encoding PI3Kβ; assay: Proliferation of PI3Kβ-transfected NIH3T3 cells; assay type: cell-based; conditions: fig. S7D
PLC-β = assay: Gβγ-mediated PLC-β activation in cells; assay type: cell-based; conditions: COS-7 cells, 30 μM, 30 min before LiCl; [3H]inositol phosphates; fig. S8C
How it was run: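 COS-7 cells were transiently transfected with or without Gβγ plasmids. Reactions were stopped with ice-cold 50 mM formic acid and neutralised with 150 mM NH4OH after lysis. [3H]inositol phosphates were isolated on Dowex columns and quantified.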

[10] = system: Gβγ-mediated activation of Akt via PI3Kβ; assay: Gβγ-mediated Akt activation; assay type: cell-based; conditions: for effect on Gβγ-mediated increase in Akt phosphorylation at Thr308: 30 μM peptide, Fig. 5A, fig. S7A; for effect on Gβγ-dependent activation of Akt (need for cell entry): fig. S7C, labeled versus unlabeled peptide
How it was run: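 HEK 293 cells were grown in DMEM with 10% FBS and transfected with human p85α, myc-p110β, myc-Akt, with or without FLAG-Gβ1 and HA-Gγ2. After overnight serum starvation, cells received myristoylated peptide (30 µM final, from DMSO stock) or TGX-221 (50 nM) for 30 min before lysis. Anti-myc immunoprecipitates were blotted for Akt and pT308-Akt, and the pAkt:total Akt ratio was quantified.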

532KK-DD mutant PI3Kβ = assay: Lipid kinase activity, 532KK-DD mutant PI3Kβ; assay type: biochemical, human; conditions: pY (substrate stock 900 nM); compared with wild-type; Fig. 1F, S4A, S4B
How it was run: (§1)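 Recombinant PI3Kβ from baculovirus-infected insect cells was assayed on lipid vesicles at 1 mg/ml final (5% PIP2, 20% PS, 45% PE, 15% DOPC, 10% cholesterol, 5% sphingomyelin, by weight). Threefold enzyme stocks were 75 nM in Hepes pH 7.5, MgCl2, EDTA. Threefold substrate stocks carried 900 nM RTK-pY and/or 1.5 µM Gβ1γ2. The read-out was 32P-PIP3 captured on nitrocellulose, washed in 1 M NaCl/1% phosphoric acid.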

[11] = system: p110β–Gβ-p85α-icSH2–Gγ-C68S fusion heterotrimer; assay: Lipid kinase activity, fusion heterotrimer; assay type: biochemical, human; conditions: fig. S3A
loop-swap mutant PI3Kβ = assay: Lipid kinase activity, loop-swap mutant PI3Kβ; assay type: biochemical, human; conditions: pY (substrate stock 900 nM); compared with wild-type; Fig. 1F, S4A, S4B
How it was run: as §1

[12] = system: p110β with p85-i or p85-ic; assay: Activity of p110β with p85 truncation constructs; assay type: biochemical; conditions: p85-i (iSH2 only) or p85-ic (iSH2-cSH2); fig. S9
p110β = conditions: ref [7]; cited from earlier work
wild-type PI3Kβ = assay: Lipid kinase activity, wild-type PI3Kβ from insect cells; assay type: biochemical, human; conditions: no pY; Fig. 1F
How it was run: as §1

[13] = system: 532KK-DD mutant PI3Kβ in HEK 293E cells; assay: Gβγ-mediated Akt activation, 532KK-DD mutant PI3Kβ; assay type: cell-based, human; conditions: myc-Akt, Western blot, Fig. 2A
How it was run: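 HEK 293E cells were transfected with human p85α, mutant myc-p110β and myc-Akt, with or without FLAG-Gβ1 and HA-Gγ2, then serum-starved overnight. After anti-myc immunoprecipitation, pT308-Akt and total Akt were blotted and quantified by densitometry or infrared imaging. The pAkt:total Akt ratio is expressed as percent of basal.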

p101–p110γ dimer (PI3Kγ) = assay: Lipid kinase activity, immunopurified p101–p110γ, Gβγ-stimulated; assay type: biochemical; conditions: 1 μM p110β-peptide or QEHA, 10 μM SIGK; 200 nM Gβγ; lipid kinase assay
How it was run: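 Peptides were prepared in 20 mM Tris-HCl pH 7.4, 10 mM NaCl: test peptide 1 µM, scrambled 1 µM, SIGK 10 µM, QEHA 1 µM. Each was preincubated with 200 nM recombinant lipidated Gβγ for 30 min on ice, then with lipid vesicles 10 min on ice. Immunopurified PI3Kγ was added for 10 min before the kinase assay. Data are means ± SEM of triplicates, representative of two to three experiments.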

PLCβ3 = assay: In vitro Gβγ-mediated activation of PLCβ; assay type: biochemical; conditions: PLCβ3 1 nM, 10 min at 30°C, [3H]PIP2; fig. S8D
How it was run: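 Reactions used recombinant PLCβ3 with a range of peptide concentrations, with or without 200 nM Gαq and with or without Gβγ. Buffer was 20 mM Hepes pH 7.2, 70 mM KCl, 3 mM EGTA, 10 mM NaF, 20 µM AlCl3, 5 mM MgCl2. Substrate was 33 µM PIP2/333 µM PE with [3H]PIP2, free Ca2+ 200 nM. Reactions were stopped with 10% TCA plus BSA, and supernatant counted by scintillation.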

In the case of “KAAEIASSDSANVSSRGGKKFLPV [myristoylated p110β-peptide]”, the “effect on enhanced migration of PI3Kβ-transfected NIH3T3 cells” value ([1]; Boyden chamber towards 10% FBS, 24 hours, 30 μM, Fig. 5F) is reported as “blocked the enhanced migration”, the “effect on cellular transformation by oncogenic Ras” value [2] is reported as “no effect” and the “effect on synergistic activation of adenylyl cyclase by Gβγ and Gαs” value (adenylyl cyclase 2) is reported as “no effect”. The “effect on macrophage-dependent PC3 cell invasion” value [3] was “blocked”, the “effect on PI3Kβ-dependent transformation, focus formation” value [4] was “inhibited” and the “effect on EGF-dependent activation of Akt” value [5] was “no effect”. For the same compound, the “effect on PI3Kβ-dependent transformation, soft agar colony formation” value ([6]; 30 μM peptide in gels and media, colonies counted after 3 weeks, Fig. 5C) was “inhibited”, the “effect on binding of p110β to Rab5” value (p110β–Rab5 binding) was “no effect” and the “effect on Gβγ-dependent activation of class IB PI3K (p101–p110γ)” value (p101–p110γ dimer) was “no effect”. The “effect on abundance of p110β protein” value (p110β protein) was “did not reduce the abundance of p110β protein”, the “effect on LPA-stimulated increase in Akt phosphorylation at Thr308” value [7] was “completely inhibited” and the “effect on chemotaxis of PC3 cells toward serum” value (PC3 cells) was “inhibited the chemotaxis”. The “effect on PC3 cell proliferation” value [8] was “proliferation was inhibited”, the “effect on proliferation of PI3Kβ-transfected NIH3T3 cells” value [9] was “neither the myristoylated peptide nor pertussis toxin inhibited the proliferation” and the “effect on Gβγ-mediated activation of PLC-β in cells” value (PLC-β) was “no effect”. The “effect on Gβγ-mediated increase in Akt phosphorylation at Thr308” value ([10]; 30 min, Western blot) was “completely inhibited” and the “effect on Gβγ-dependent activation of Akt (need for cell entry)” value ([10]; listed as myristoylated) was “inhibited Gβγ-dependent activation of Akt”.

In the case of pertussis toxin [reference compound], the “effect on wild-type p110β-enhanced migration” value ([1]; pertussis toxin, fig. S6, B and C) is reported as “inhibited”, the “effect on wild-type p110β-enhanced transformation” value ([6]; pertussis toxin, NIH3T3 cells, fig. S6, B and C) is reported as “inhibited” and the “effect on PC3 cell proliferation” value [8] is reported as “proliferation was inhibited”. The “effect on proliferation of PI3Kβ-transfected NIH3T3 cells” value [9] was “neither the myristoylated peptide nor pertussis toxin inhibited the proliferation”.

For “NGAEKVGSADSKSIAFVSLKARSP [myristoylated scrambled peptide, reference compound]”, the “effect on PI3Kβ-dependent transformation, focus formation” value [4] was “but not the myristoylated scrambled peptide, inhibited”, the “effect on LPA-stimulated increase in Akt phosphorylation at Thr308” value [7] was “minimal effects” and the “effect on PC3 cell proliferation” value [8] was “unaffected”. The “effect on Gβγ-mediated increase in Akt phosphorylation at Thr308” value ([10]; 30 min, Western blot) was “minimal effects”.

With ESDGG[pY]MDMSKDESID[pY]VPMLDMKGDIKYADIE the “activation of mutant PI3Kβ by pY (532KK-DD)” value (532KK-DD mutant PI3Kβ) was “activated to a similar extent”, the “stimulation of fusion heterotrimer” value [11] was “could be stimulated” and the “activation of mutant PI3Kβ by pY (loop-swap)” value (loop-swap mutant PI3Kβ) was “activated to a similar extent”.

For “Gβγ: Recombinant human Gβ1, N-terminally hexahistidine-tagged bovine wild-type Gγ2”, the “stimulation of p110β associated with p85-i or p85-ic” value [12] is listed as “stimulates p110β”, the “stimulation of p110β in the absence of p85” value (p110β) is listed as “stimulates p110β” and the “stimulation of fusion heterotrimer” value [11] is listed as “could be stimulated”. The “pT308-Akt in presence of exogenous Gβγ, wild-type PI3Kβ” value ([10]; HEK 293E cells, wild-type PI3Kβ, myc-Akt, Western blot, Fig. 2A) was “marked increase”, the “PI3Kβ activation by Gβγ in the absence of pY” value (wild-type PI3Kβ) was “activated PI3Kβ in the absence of pY” and the “Akt activation in presence of exogenous Gβγ, 532KK-DD mutant” value [13] was “complete loss of Akt activation”.

For “KAAEIASSDSANVSSRGGKKFLPV [p110β-peptide]”, the “effect on Gβγ-mediated activation of p101–p110γ dimers” value (from here on “effect … of p101–p110γ dimers”) (p101–p110γ dimer (PI3Kγ)) was “no effect on Gβγ-mediated activation of p101–p110γ dimers”, the “effect on Gβγ-mediated activation of PLC-β in vitro” value (PLCβ3) was “no effect” and the “effect on Gβγ-dependent activation of Akt (need for cell entry)” value ([10]; listed as unlabeled peptide) was “no such effect”.

In the case of QEHAQEPERQYMHIGTMVEFAYALVGK, the “effect … of p101–p110γ dimers” value (p101–p110γ dimer (PI3Kγ)) is reported as “inhibited”.

For SIGKAFKILGYPDYD, the “effect … of p101–p110γ dimers” value (p101–p110γ dimer (PI3Kγ)) was “inhibited”.

With Cc1cc(C(C)Nc2ccccc2)c2nc(N3CCOCC3)cc(=O)n2c1 (stereo not drawn) [TGX221, reference compound] the “effect on EGF-dependent activation of Akt” value [5] was “substantial inhibitory effect”, the “effect on PC3 cell proliferation” value [8] was “unaffected” and the “effect on Gβγ-dependent Akt activation (TGX-221)” value ([10]; HEK 293E cells with p110β, p85α, myc-Akt, Gβ1γ2, TGX-221 50 nM, 30 min, fig. S5A) was “specifically inhibited”.
